Experimental findings from ChEMBL document CHEMBL5149984, “Discovery of HN37 as a Potent and Chemically Stable Antiepileptic Drug Candidate” (J Med Chem, 2021) are described below.

Data set [1] can be described thus: Volume of distribution at steady state in Kunming mouse plasma at 2 mg/kg, iv measured upto 24 hrs by LC-MS/MS method. In kind it is ADME, organism-based. To be noted: in vivo. An outline of the steps: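 Male KM mice (18–24 g), fasted 12 h before and 2 h after dosing, n = 3 per time point. Oral dose in 5% DMSO/5% Tween 80/90% saline; i.v. dose is that formulation diluted in saline with 1% Tween 80. Blood sampled 0.25–24 h after oral dosing, 0.083–24 h after i.v.; whole brain taken after oral dosing. Acetonitrile extraction with internal standard, LC-MS/MS.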

The nature of data set [2]: Tmax in Sprague-Dawley rat at 20 mg/kg, po measured upto 24 hrs by LC-MS/MS method. In kind it is ADME, organism-based. As to conditions: in vivo. Summed up: (§1)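 Male SD rats (180–220 g) dosed orally at 2, 6 and 20 mg/kg, handled like the mice: fasting, 5% DMSO/5% Tween 80/saline vehicle, acetonitrile extraction, LC-MS/MS of plasma. In a separate set at 6 mg/kg p.o., blood and brain were sampled together.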

Data set [3] is described as follows: Tmax in Sprague-Dawley rat brain at 6 mg/kg, po measured upto 24 hrs by LC-MS/MS method. It counts as ADME, organism-based. Summed up: as §1
A short description of data set [4]: Tmax in Sprague-Dawley rat blood at 6 mg/kg, po measured upto 24 hrs by LC-MS/MS method. In kind it is ADME, organism-based. An outline of the steps:
as §1

The nature of data set [5]: Cmax in Sprague-Dawley rat at 6 mg/kg, po measured upto 24 hrs by LC-MS/MS method. Also on record: time < 24 hrs, dose 6 mg/kg, route po. To be noted: in vivo. It counts as ADME, organism-based. Summed up: (§2)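 Male SD rats (180−220 g) given single oral doses of 2, 6 and 20 mg/kg; handled as in the mouse PK study (fasted 12 h before and 2 h after dosing, 5% DMSO/5% Tween 80/90% saline formulation). In a separate 6 mg/kg p.o. set, blood and brain were sampled together. Plasma and brain levels by LC−MS/MS.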

The nature of data set [6]: Cmax in Sprague-Dawley rat blood at 6 mg/kg, po measured upto 24 hrs by LC-MS/MS method. In kind it is ADME, organism-based. Also on record: time < 24 hrs, dose 6 mg/kg, route po. An outline of the steps: as §2
Data set [7] is described as follows: Half life in Sprague-Dawley rat at 2 mg/kg, po measured upto 24 hrs by LC-MS/MS method. It counts as ADME, organism-based. As to conditions: in vivo. Summed up: as §2
Data set [8] in a line: Metabolic stability in dog liver microsomes assessed as half life. In kind it is ADME, Canis lupus familiaris, Microsome.
Data set [9] in a line: Metabolic stability in rat liver microsomes assessed as half life. In kind it is ADME, Microsome.
The target of another data set is Cytochrome P450 2C19 (Homo sapiens, UniProt P33261). As to the kind of experiment: Time dependent inhibition of human liver microsome CYP2C19 preincubated for 0.5 hrs in presence or absence of NADPH followed by substrate addition by LC-MS/MS method. It counts as ADME, microsomes. An outline of the steps:
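Human liver microsomes preincubated 0.5 h with 0.10–50 μM test compound, with or without NADPH, then CYP-specific probe substrate added and incubation continued. Metabolite measured by LC-MS/MS; % activity remaining relative to no-compound control; IC50 fitted by Probit model. For CYP3A4, midazolam 1′-hydroxylation and testosterone 6β-hydroxylation were read separately.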

Data set [10] deals with Mus musculus. Nature of the data set: Anticonvulsant activity in MES induced Kunming mouse model of seizure at 5 mg/kg, po after 1 hr. It counts as functional. Summed up:
(§3)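 MES test in male KM mice. Compounds freshly suspended in 0.5% CMC-Na and given by gavage at 20 mL/kg; 160 V stimulus through ear clips. Protection scored as absence of hindlimb tonic extension; time course at 0.25, 0.5, 1 and 2 h, otherwise tested at 1 h. ED50 from dose−response by nonlinear regression; Fisher's exact test versus vehicle.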

Data set [11] is described as follows: Drug concentration in Kunming mouse plasma at 5 mg/kg. It counts as ADME, organism-based. As to conditions: in vivo. An outline of the steps: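 Male KM mice (18−24 g) fasted 12 h before and 2 h after dosing, given 5 mg/kg orally in 5% DMSO/5% Tween 80/90% normal saline (n = 3 per time point). Aortic blood taken at 0.25–24 h and whole brain collected. Acetonitrile extraction with internal standard, then LC−MS/MS. Bioavailability calculated against the 2 mg/kg i.v. arm.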

Data set [12] can be described thus: Neurotoxicity in Kunming mouse assessed as motor impairment rate at 200 mg/kg, po after 1 hr by rotarod test. As to conditions: in vivo. It counts as toxicity, organism-based. Summed up:
(§4)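 Male KM mice dosed intragastrically with compound freshly suspended in 0.5% CMC-Na. Rotarod performance scored 1 h after dosing as the fraction of animals showing motor impairment. Fisher's exact test versus vehicle; TD50 from nonlinear dose−response fit.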

For another data set, the species on record is Rattus norvegicus. Nature of the data set: Potency index, ratio of Topiramate ED50 to test compound ED50 for anticonvulsant activity in MES induced rat model of seizure after 1 hr. In kind it is functional.
For data set [13], the target named is T1, Potassium voltage-gated channel subfamily KQT member 4 (Homo sapiens) (UniProt P56696).
T1 sequence (whole entry): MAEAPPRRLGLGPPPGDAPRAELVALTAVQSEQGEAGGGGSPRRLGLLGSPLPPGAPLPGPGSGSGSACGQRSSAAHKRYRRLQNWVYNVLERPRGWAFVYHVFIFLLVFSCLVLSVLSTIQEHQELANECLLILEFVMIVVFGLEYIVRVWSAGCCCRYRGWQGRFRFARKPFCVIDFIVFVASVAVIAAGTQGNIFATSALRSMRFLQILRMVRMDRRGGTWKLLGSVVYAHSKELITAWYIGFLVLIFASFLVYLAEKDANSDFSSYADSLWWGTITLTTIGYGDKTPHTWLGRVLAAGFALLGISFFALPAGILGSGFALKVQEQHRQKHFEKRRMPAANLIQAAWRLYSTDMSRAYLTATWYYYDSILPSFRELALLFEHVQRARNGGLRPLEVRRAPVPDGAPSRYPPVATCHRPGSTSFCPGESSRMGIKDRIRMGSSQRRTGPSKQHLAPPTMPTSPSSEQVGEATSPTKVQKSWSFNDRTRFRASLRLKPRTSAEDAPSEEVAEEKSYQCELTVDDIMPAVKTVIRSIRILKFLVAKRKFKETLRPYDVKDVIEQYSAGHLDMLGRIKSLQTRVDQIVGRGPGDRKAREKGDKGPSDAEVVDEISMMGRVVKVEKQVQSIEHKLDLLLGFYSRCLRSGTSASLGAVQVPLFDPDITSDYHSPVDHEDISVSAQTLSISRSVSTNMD
Nature of the data set: Agonist activity at human KCNQ4 channel expressed in CHO cells assessed as shift of half voltage of maximal activation at 10 uM by patch clamp method. In kind it is cell-based. As to conditions: filed as agonist. An outline of the steps: (§5)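 Whole-cell patch clamp at room temperature on CHO cells (DMEM/F12, 10% FBS) transiently co-transfected with EGFP and hKCNQ1, rKCNQ2, rKCNQ3 A278T, hKCNQ4 or hKCNQ5; KCNQ2/3 at 1:1 cDNA ratio. Pipette solution 145 mM KCl, 5 mM MgATP, pH 7.3; bath 140 mM NaCl, 5 mM KCl, pH 7.4, under perfusion. V1/2 from Boltzmann fits; I/I0 is current amplitude with versus without compound; n = 4−6.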

In data set [14] the target is T1, Potassium voltage-gated channel subfamily KQT member 4 (Homo sapiens). Nature of the data set: Agonist activity at human KCNQ4 channel expressed in CHO cells assessed as amplitude change of outward current at 10 uM by patch clamp method. It counts as cell-based. To be noted: filed as agonist. An outline of the steps: as §5
Data set [15] has as its system Mus musculus. Nature of the data set: Anticonvulsant activity in MES induced Kunming mouse model of seizure at 30 mg/kg, po after 1 hr. In kind it is functional. Summed up: as §3
Data set [16] relates to Mus musculus. Nature of the data set: Anticonvulsant activity in MES induced Kunming mouse model of seizure at 100 mg/kg, po. It counts as functional. An outline of the steps:
as §3

Data set [17] is described as follows: Neurotoxicity in po dosed Kunming mouse assessed as motor impairment after 1 hr by rotarod test. It counts as toxicity, organism-based. To be noted: in vivo. An outline of the steps:
as §4

Sequence of Cytochrome P450 2C19 (P33261 whole entry): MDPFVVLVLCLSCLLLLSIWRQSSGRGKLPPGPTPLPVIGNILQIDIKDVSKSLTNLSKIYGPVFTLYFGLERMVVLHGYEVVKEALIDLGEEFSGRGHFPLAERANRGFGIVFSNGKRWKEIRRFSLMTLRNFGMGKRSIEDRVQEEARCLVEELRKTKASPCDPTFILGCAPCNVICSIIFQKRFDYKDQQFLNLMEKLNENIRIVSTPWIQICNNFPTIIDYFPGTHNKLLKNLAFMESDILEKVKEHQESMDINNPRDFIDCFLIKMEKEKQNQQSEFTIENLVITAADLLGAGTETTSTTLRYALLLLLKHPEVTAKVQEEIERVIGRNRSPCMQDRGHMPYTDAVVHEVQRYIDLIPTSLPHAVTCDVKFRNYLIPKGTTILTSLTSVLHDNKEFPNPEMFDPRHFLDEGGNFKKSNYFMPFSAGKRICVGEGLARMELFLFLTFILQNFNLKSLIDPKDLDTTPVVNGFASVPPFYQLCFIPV

`C#CCN(Cc1ccc(F)cc1)c1cc(C)c(NC(=O)OC)c(C)c1`: in [1], the Vdss worked out at 2.89 L/kg. Further, the Tmax was 220 min in data set [2], 15 min in data set [3] and 15 min in data set [4]. Besides, the Cmax in data set [5] was 264 ng/mL; in data set [6], 162 ng/mL. In addition, the results for the half-life in [7], in [8] and in data set [9] were 103 min, 35.5 min and 23.7 min, respectively. For the same compound, the concentration for half-maximal inhibition (IC50) against Cytochrome P450 2C19 is greater than 50 µM. For the same compound, the Activity (in the data set with Mus musculus [10]; in data set [12]) was 100% in each case. In addition, the concentration in data set [11] turned out to be 110 nM. Besides, the “Ratio ED50” value in the data set listed under Rattus norvegicus amounted to 18.7.

As to `CCOC(=O)Nc1ccc(NCc2ccc(F)cc2)cc1N` [EZOGABINE], the Activity in [13] was -34.1 mV; in data set [14], 2.85; with Mus musculus [15], 60%; in the data set on Mus musculus [16], 87.5%; in data set [17] (po, 1 h, DDE = dose-dependent effect) it was “Dde”. In addition, the TD50 at 1 h in [17] (Kunming) came to 188 mg/kg.
